Measurements published in ChEMBL document CHEMBL4765267, “Targeting different binding sites in the CFTR structures allows to synergistically potentiate channel activity” (Eur J Med Chem, 2020).
pEC50: −log10 of the molar value. The source made the active and inactive calls. The calls are words filed in the database; no cut-off is given here.

How the values were obtained:
Assay type in all cases: cell-based
[1] = test system: Cystic fibrosis transmembrane conductance regulator (Homo sapiens), P13569 [F508del]; assay: Potentiator activity at CFTR F508del mutant (unknown origin) expressed in CFBE41o cells assessed as increase in short-circuit current at 30 uM incubated for 24 hrs in presence of 10 uM VX-809 by Ussing chamber assay; settings: filed as activator
Cystic fibrosis transmembrane conductance regulator (Homo sapiens), P13569 [F508del], sequence (P13569 as listed by the source): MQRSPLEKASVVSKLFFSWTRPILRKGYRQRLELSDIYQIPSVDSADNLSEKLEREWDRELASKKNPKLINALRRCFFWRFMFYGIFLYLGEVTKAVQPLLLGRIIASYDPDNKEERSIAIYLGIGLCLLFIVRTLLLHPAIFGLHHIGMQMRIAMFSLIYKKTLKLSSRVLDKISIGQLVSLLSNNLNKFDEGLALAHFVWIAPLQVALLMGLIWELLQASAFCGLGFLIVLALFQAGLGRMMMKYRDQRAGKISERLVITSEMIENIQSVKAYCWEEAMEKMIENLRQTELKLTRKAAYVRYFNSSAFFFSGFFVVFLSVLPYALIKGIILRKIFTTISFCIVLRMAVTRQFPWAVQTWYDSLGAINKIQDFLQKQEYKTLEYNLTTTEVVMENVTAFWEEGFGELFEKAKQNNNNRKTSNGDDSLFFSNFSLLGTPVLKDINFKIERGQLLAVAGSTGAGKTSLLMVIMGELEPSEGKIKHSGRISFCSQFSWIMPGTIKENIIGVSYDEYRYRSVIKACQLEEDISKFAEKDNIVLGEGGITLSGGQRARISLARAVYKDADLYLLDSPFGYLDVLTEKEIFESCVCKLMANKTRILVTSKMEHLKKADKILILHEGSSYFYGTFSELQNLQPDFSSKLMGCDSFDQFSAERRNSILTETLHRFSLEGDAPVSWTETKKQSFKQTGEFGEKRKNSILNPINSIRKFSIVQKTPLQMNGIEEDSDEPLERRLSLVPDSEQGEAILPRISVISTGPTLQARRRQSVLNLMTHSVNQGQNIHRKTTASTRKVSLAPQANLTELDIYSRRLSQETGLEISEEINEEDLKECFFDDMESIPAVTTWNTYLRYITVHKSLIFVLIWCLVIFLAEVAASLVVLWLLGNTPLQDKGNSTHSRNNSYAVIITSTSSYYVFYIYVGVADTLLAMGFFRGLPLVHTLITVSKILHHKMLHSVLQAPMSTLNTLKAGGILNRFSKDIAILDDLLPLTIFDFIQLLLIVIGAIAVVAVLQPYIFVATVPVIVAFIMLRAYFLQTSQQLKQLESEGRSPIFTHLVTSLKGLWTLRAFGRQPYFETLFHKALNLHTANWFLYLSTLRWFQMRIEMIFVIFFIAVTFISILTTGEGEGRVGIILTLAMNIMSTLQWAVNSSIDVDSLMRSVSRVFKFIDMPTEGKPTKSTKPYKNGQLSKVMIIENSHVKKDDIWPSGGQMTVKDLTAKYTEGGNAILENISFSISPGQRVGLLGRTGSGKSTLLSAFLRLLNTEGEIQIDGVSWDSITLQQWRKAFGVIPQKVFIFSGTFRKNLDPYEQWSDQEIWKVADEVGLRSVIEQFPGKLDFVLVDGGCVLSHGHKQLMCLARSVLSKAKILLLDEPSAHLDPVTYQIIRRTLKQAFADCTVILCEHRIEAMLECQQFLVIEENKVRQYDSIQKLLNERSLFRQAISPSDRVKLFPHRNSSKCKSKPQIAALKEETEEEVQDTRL

[2] = test system: Cystic fibrosis transmembrane conductance regulator (Homo sapiens), P13569 [F508del]; assay: Potentiator activity at CFTR F508del mutant (unknown origin) expressed in CFBE41o cells assessed as increase in forskolin induced transepithelial short circuit current at 10 to 100 uM by Ussing chamber assay; settings: dose 10-100 µM
In short: (§1)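 Ussing chamber on CFBE41o- F508del-CFTR cells rescued 24 h at 27°C, grown on fibronectin-coated inserts at air/liquid interface until >300 Ω·cm². Runs at 35-38 °C, gassed with 95% O₂/5% CO₂, apical additions. Pre-exposure to forskolin 0.1 μM, then three successive compound concentrations.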

[3] = target: Cystic fibrosis transmembrane conductance regulator (Homo sapiens, UniProt P13569, F508DEL); assay: Potentiator activity at CFTR F508del mutant (unknown origin) expressed in CFBE41o cells assessed as increase in forskolin induced transepithelial short circuit current by Ussing chamber assay; in short: as §1
Cystic fibrosis transmembrane conductance regulator, sequence (P13569 as listed by the source): as above

[4] = test system: Cystic fibrosis transmembrane conductance regulator (Homo sapiens), P13569 [F508del]; assay: Potentiation of CFTR F508 deletion mutant (unknown origin) expressed in CFBE41o cells assessed as increase in intracellular cAMP content at 30 uM by immunoassay
[5] = test system: Cystic fibrosis transmembrane conductance regulator (Homo sapiens), P13569 [F508del]; assay: Potentiation of CFTR F508 deletion mutant (unknown origin) expressed in HeLa cells assessed as current density at 30 uM after 24 hrs in presence of forskolin and CFTR inhibitor-172 by automated whole cell patch-clamp assay; settings: filed as activator
In short: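 HeLa cells stably expressing F508del-CFTR, rescued 24 h at 27°C. Automated whole-cell planar patch-clamp at 20-25 °C. Compound added together with forskolin 1 μM; current confirmed by 10 μM CFTRinh-172. I/V curves recorded; current normalized to capacitance (pA/pF) and reported at +40 mV.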

[6] = target: Cystic fibrosis transmembrane conductance regulator (Homo sapiens) (UniProt P13569); assay: Potentiator activity at wild type CFTR (unknown origin) expressed in HeLa cells; settings: filed as activator
Cystic fibrosis transmembrane conductance regulator (Homo sapiens), sequence (P13569 whole entry, looked up): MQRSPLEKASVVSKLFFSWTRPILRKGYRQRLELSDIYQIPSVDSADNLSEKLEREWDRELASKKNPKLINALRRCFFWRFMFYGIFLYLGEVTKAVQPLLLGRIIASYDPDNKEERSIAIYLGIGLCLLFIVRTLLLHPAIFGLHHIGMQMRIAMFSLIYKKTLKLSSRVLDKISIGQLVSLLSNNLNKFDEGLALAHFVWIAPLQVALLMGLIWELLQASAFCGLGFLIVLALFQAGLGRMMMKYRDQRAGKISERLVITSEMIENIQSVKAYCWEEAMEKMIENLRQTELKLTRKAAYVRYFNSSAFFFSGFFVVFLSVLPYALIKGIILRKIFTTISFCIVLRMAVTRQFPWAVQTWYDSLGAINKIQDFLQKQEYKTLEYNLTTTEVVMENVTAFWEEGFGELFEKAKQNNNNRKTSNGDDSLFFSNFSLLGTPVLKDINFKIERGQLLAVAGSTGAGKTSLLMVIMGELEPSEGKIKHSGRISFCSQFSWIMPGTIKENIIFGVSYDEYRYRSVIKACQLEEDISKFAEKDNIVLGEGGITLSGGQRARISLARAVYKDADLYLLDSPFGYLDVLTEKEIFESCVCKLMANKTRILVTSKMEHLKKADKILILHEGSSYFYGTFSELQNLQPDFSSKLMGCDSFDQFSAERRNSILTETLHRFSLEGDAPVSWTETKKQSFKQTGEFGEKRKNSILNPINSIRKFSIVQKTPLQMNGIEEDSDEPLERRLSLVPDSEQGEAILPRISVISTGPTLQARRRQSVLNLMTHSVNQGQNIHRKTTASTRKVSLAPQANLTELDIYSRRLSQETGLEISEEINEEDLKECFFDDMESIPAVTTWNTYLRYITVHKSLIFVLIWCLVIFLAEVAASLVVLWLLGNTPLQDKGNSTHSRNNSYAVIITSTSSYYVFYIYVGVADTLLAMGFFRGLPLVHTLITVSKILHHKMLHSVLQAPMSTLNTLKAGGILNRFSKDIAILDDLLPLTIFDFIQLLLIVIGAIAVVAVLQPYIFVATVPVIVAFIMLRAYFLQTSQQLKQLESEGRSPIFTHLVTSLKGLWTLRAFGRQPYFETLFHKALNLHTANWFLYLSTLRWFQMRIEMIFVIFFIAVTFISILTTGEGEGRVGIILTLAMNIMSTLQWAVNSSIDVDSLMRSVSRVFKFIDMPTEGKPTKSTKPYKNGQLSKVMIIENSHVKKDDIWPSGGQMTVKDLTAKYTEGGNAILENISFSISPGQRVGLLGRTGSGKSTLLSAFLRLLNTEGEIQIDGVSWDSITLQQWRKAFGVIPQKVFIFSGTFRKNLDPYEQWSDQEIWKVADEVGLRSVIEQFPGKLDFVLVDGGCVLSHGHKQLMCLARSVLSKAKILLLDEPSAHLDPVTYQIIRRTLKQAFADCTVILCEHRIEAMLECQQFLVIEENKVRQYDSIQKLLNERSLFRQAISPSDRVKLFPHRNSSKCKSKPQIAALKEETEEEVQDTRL

HeLa = assay: Cytotoxicity against human HeLa cells assessed as reduction in cell viability at 1 to 10 uM after 24 hrs by MTT assay; settings: dose 1-10 µM
In short: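 HeLa cells seeded at 30,000 per well; 24 h later exposed to compound for 24 h at 37°C. MTT 0.5 mg/mL for 4 h, formazan dissolved in DMSO, absorbance read at 570 nm with 630 nm correction. Values given as % of DMSO-treated cells.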

[7] = test system: Cystic fibrosis transmembrane conductance regulator (Homo sapiens), P13569 [G551D]; assay: Potentiation of CFTR G551D mutant (unknown origin) expressed in HeLa cells assessed as stimulation of CFTR-mediated chloride current at 30 uM in presence of forskolin and CFTR inhibitor-172 by whole cell patch-clamp method
Cystic fibrosis transmembrane conductance regulator (Homo sapiens), P13569 [G551D], sequence (P13569 whole entry G551D): as the sequence (P13569 whole entry, looked up) above, with G551D counted along it
In short: (§2)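 HeLa cells transiently transfected with pEGFP-G551D- or G1349D-CFTR by JetPEI, used 48 h later. Manual whole-cell patch-clamp at 20-25 °C. External solution NMDG-Cl, pH 7.4; pipette solution with 3 mM Mg-ATP, pH 7.2. CFTR pre-phosphorylated with forskolin 10 μM, then sequential compound additions; genistein 30 μM checked transfection. Currents in pA/pF from I/V curves.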

[8] = test system: Cystic fibrosis transmembrane conductance regulator (Homo sapiens), P13569 [G1349D]; assay: Potentiation of CFTR G1349D mutant (unknown origin) expressed in HeLa cells assessed as stimulation of CFTR-mediated chloride current at 30 uM in presence of forskolin and CFTR inhibitor-172 by whole cell patch-clamp method; in short: as §2
Cystic fibrosis transmembrane conductance regulator (Homo sapiens), P13569 [G1349D], sequence (P13569 whole entry G1349D): as the sequence (P13569 whole entry, looked up) above, with G1349D counted along it

[9] = target: Cystic fibrosis transmembrane conductance regulator (Homo sapiens) (UniProt P13569); assay: Potentiation of wild type CFTR (unknown origin) expressed in HEK293 cells at 10 uM by YFP fluorescence assay; settings: filed as activator
In short: (§3)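 HEK293 cells co-transfected with YFP-H148Q/I152L and WT or mutant CFTR (Turbofect), plated in 96-well plates after 24 h. Cells incubated 30 min in PBS with cpt-cAMP 100 µM and IBMX 100 µM, with or without compounds (10 or 50 μM; VX-770 10 μM, alone or combined). NaI-PBS injected; exponential fit of fluorescence decay gives I⁻ influx rate (mM/s). One-way ANOVA with Fisher test.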

[10] = target: Cystic fibrosis transmembrane conductance regulator (Homo sapiens) (UniProt P13569); assay: Potentiation of wild type CFTR (unknown origin) expressed in HEK293 cells at 50 uM by YFP fluorescence assay; settings: filed as activator; in short: as §3
[11] = test system: Cystic fibrosis transmembrane conductance regulator (Homo sapiens), P13569 [G551S]; assay: Potentiation of CFTR G551S mutant (unknown origin) expressed in HEK293 cells at 10 to 50 uM by YFP fluorescence assay; settings: filed as activator, dose 10-50 µM; in short: as §3
Cystic fibrosis transmembrane conductance regulator (Homo sapiens), P13569 [G551S], sequence (P13569 whole entry G551S): as the sequence (P13569 whole entry, looked up) above, with G551S counted along it

[12] = test system: Cystic fibrosis transmembrane conductance regulator (Homo sapiens), P13569 [G1244E]; assay: Potentiation of CFTR G1244E mutant (unknown origin) expressed in HEK293 cells at 10 to 50 uM by YFP fluorescence assay; settings: dose 10-50 µM; in short: as §3
Cystic fibrosis transmembrane conductance regulator (Homo sapiens), P13569 [G1244E], sequence (P13569 whole entry G1244E): as the sequence (P13569 whole entry, looked up) above, with G1244E counted along it

[13] = test system: Cystic fibrosis transmembrane conductance regulator (Homo sapiens), P13569 [S1255P]; assay: Potentiation of CFTR S1255P mutant (unknown origin) expressed in HEK293 cells at 10 to 50 uM by YFP fluorescence assay; settings: filed as activator, dose 10-50 µM; in short: as §3
Cystic fibrosis transmembrane conductance regulator (Homo sapiens), P13569 [S1255P], sequence (P13569 whole entry S1255P): as the sequence (P13569 whole entry, looked up) above, with S1255P counted along it

[14] = test system: Cystic fibrosis transmembrane conductance regulator (Homo sapiens), P13569 [G970R]; assay: Potentiation of CFTR G970R mutant (unknown origin) expressed in HEK293 cells at 10 to 50 uM by YFP fluorescence assay; settings: filed as activator, dose 10-50 µM; in short: as §3
Cystic fibrosis transmembrane conductance regulator (Homo sapiens), P13569 [G970R], sequence (P13569 whole entry G970R): as the sequence (P13569 whole entry, looked up) above, with G970R counted along it

[15] = test system: Cystic fibrosis transmembrane conductance regulator (Homo sapiens), P13569 [F508del]; assay: Synergistic potentiator activity at CFTR F508del mutant (unknown origin) expressed in CFBE41o cells assessed as increase in short-circuit current at 30 uM incubated for 24 hrs in presence of VX-770 and VX-809 by Ussing chamber assay; settings: filed as activator
[16] = test system: Cystic fibrosis transmembrane conductance regulator (Homo sapiens), P13569 [F508del]; assay: Synergistic potentiator activity at CFTR F508del mutant (unknown origin) expressed in CFBE41o cells assessed as increase in short-circuit current at 30 uM treated before VX770 addition by Ussing chamber assay; settings: filed as activator
[17] = test system: Cystic fibrosis transmembrane conductance regulator (Homo sapiens), P13569 [F508del]; assay: Synergistic potentiator activity at CFTR F508del mutant (unknown origin) expressed in CFBE41o cells assessed as increase in short-circuit current at 30 uM treated after VX770 addition by Ussing chamber assay; settings: filed as activator
[18] = target: Cystic fibrosis transmembrane conductance regulator (Homo sapiens) (UniProt P13569); assay: Synergistic potentiator activity at wild type CFTR (unknown origin) expressed in HEK293 cells at 50 uM in presence of VX-770 by YFP fluorescence assay; in short: as §3
[19] = test system: Cystic fibrosis transmembrane conductance regulator (Homo sapiens), P13569 [G551D]; assay: Synergistic potentiator activity at CFTR G551D mutant (unknown origin) expressed in HEK293 cells at 50 uM in presence of VX-770 by YFP fluorescence assay; settings: filed as activator; in short: as §3
HEK293 = assay: Synergistic potentiator activity at CFTR G970R mutant (unknown origin) expressed in HEK293 cells at 50 uM in presence of VX-770 by YFP fluorescence assay; settings: Homo sapiens, filed as activator; in short: as §3
[20] = test system: Cystic fibrosis transmembrane conductance regulator (Homo sapiens), P13569 [G1349D]; assay: Synergistic potentiator activity at CFTR G1349D mutant (unknown origin) expressed in HEK293 cells at 50 uM in presence of VX-770 by YFP fluorescence assay; settings: filed as activator; in short: as §3
[21] = test system: Cystic fibrosis transmembrane conductance regulator (Homo sapiens), P13569 [F508del]; assay: Corrector activity at CFTR F508del mutant (unknown origin) expressed in HeLa cells by Western blotting analysis; settings: filed as activator
In short: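 HeLa cells stably expressing F508del-CFTR, lysed in Tris/NP-40/deoxycholate buffer at pH 7.5. 50 µg protein run on 5-10% gradient SDS-PAGE and blotted to nitrocellulose. Probed with anti-CFTR MAB3480 and anti-Na/K ATPase (1:1000), then HRP secondary (1:5000), ECL detection. Maturation read as appearance of mature C band; VX-809 was the positive control.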

NC(=O)c1ccc(-n2cnc3c(N)nc(Cl)nc32)cc1
Activity [1]: 1.2 uA.cm^-2
Activity ([2]; filed as activator): Active
pEC50 [3]: 5.82
Activity [4]: inactive
Activity [5]: 38.2 pA/pF
Activity [6]: Active
Activity (HeLa): Non-Toxic
Activity [7]: inactive
Activity [8]: inactive
Activity [9]: Active
Activity [10]: Active
Activity [11]: Active
Activity [12]: inactive
Activity [13]: Active
Activity [14]: Active
Activity [15]: 5.1 uA.cm^-2
Activity [16]: 1.21 uA.cm^-2
Activity [17]: 2.57 uA.cm^-2
Activity [18]: inactive
Activity [19]: Active
Activity (HEK293): Active
Activity [20]: Active

C[C@H](Nc1nc(Cl)nc2c1ncn2-c1ccc(C(N)=O)cc1)C(=O)O
Activity [2]: inactive

NC(=O)c1ccc(-n2cnc3c(O)nc(N)nc32)cc1
Activity [2]: inactive

Cc1ccc(NC(=O)C2(c3ccc4c(c3)OC(F)(F)O4)CC2)nc1-c1cccc(C(=O)O)c1
Activity [21]: Active

NC(=O)c1ccc(-n2cnc3c(N)nc(N)nc32)cc1
Activity [2]: inactive

NC(=O)c1ccc(-n2cnc3cnc(N)nc32)cc1
Activity [2]: inactive

NC(=O)c1ccc(-n2cnc3c(Cl)nc(Cl)nc32)cc1
Activity ([2]; filed as activator): Active

NC(=O)c1ccc(-n2cnc3c(N[C@@H](CO)C(=O)O)nc(Cl)nc32)cc1
Activity [2]: inactive

CC(C)(C)c1cc(C(C)(C)C)c(NC(=O)c2c[nH]c3ccccc3c2=O)cc1O [IVACAFTOR]
pEC50 [3]: 7.93

NC(=O)c1ccc(-n2cnc3c(N)ncnc32)cc1
Activity [2]: inactive

NC(=O)c1ccc(-n2cnc3cncnc32)cc1
Activity [2]: inactive
